{"data": "Published values from different studies", "target": "Serine/threonine-protein kinase WNK4 (WNK4, Homo sapiens, UniProt Q96J92)"}
{"Compound": "CN(C)c1nccc(-c2cnn3ncccc23)n1", "test": "binding", "conditions": "1 µM", "remaining binding": "59%"}
{"Compound": "CSc1cccnc1N1CCN(Cc2nc3ccccc3[nH]2)CC1", "test": "cell-free assay, competition with immobilised ligand", "conditions": "1 µM", "remaining binding": "91%"}
{"Compound": "CN(CCCC(F)(F)F)c1nccc(-c2cnn3ncccc23)n1", "test": "binding", "conditions": "1 µM", "remaining binding": "91%"}
{"Compound": "C[C@@H](c1ccc(-n2cnc3c(N)ncnc32)cc1)N1CCc2nn(C)c(Cc3ccccc3)c2C1=O", "test": "binding, competition with immobilised ligand", "conditions": "0.1 µM", "remaining binding": "75%"}
{"Compound": "CN(C)CC#Cc1ccc(OCCCc2sc(N3CCc4cccc(C(=O)Nc5nc6ccccc6s5)c4C3)nc2C(=O)O)c(F)c1", "test": "cell-free assay, competition with immobilised ligand", "conditions": "1 µM", "remaining binding": "81%"}
{"Compound": "F[C@@H]1CCN(c2nccc(-c3cnn4ncccc34)n2)C1", "test": "binding", "conditions": "1 µM", "remaining binding": "91%"}
{"Compound": "COc1cnc(Nc2cccc(S(N)(=O)=O)c2)nc1N1CCN(c2ccccc2)C(=O)C1", "test": "binding, competition with immobilised ligand", "conditions": "1 µM", "remaining binding": "89%"}
{"Compound": "O=C(Nc1c[nH]nc1C(=O)NC1CCNCC1)c1cc(F)cc(F)c1", "test": "binding, competition with immobilised ligand", "conditions": "1 µM", "remaining binding": "100%"}
{"Compound": "COc1cnc(Nc2cccc(S(N)(=O)=O)c2)nc1N1CCN(c2ccccc2)CC1", "test": "binding, competition with immobilised ligand", "conditions": "1 µM", "remaining binding": "82%"}
{"Compound": "Cc1cnc(Nc2ccc(C(=O)N3CCC(N4CCCC4)CC3)cc2)nc1-c1cc2ccccc2s1", "test": "binding, competition with immobilised ligand", "conditions": "1 µM", "remaining binding": "73%"}
{"Compound": "C[C@H]1CCN(c2nccc(-c3cnn4ncccc34)n2)C1", "test": "binding", "conditions": "1 µM", "remaining binding": "79%"}
{"Compound": "O=C(NCCCN1CCOCC1)c1ccc(Nc2nccc(-c3cc4ccccc4s3)n2)cc1", "test": "binding, competition with immobilised ligand", "conditions": "1 µM", "remaining binding": "71%"}
{"Compound": "NS(=O)(=O)c1cc(NC(=O)C2(c3ccccc3Cl)CC2)ccc1Oc1cccc(Cl)c1", "test": "cell-free assay, competition with immobilised ligand", "conditions": "1 µM", "remaining binding": "81%"}
{"Compound": "c1cnn2ncc(-c3ccnc(N4CCC45COC5)n3)c2c1", "test": "binding", "conditions": "1 µM", "remaining binding": "64%"}
{"Compound": "CC(=O)c1c(NS(C)(=O)=O)c2cc(-c3ccc(Cl)cc3)c(-c3ccc(Cl)cc3Cl)nc2n(C)c1=O", "test": "cell-free assay, competition with immobilised ligand", "conditions": "1 µM", "remaining binding": "96%"}
{"Compound": "O=C(c1ccc(Nc2ncc(Cl)c(-c3ccc(Cl)s3)n2)cc1)N1CCC(N2CCCC2)CC1", "test": "binding, competition with immobilised ligand", "conditions": "1 µM", "remaining binding": "100%"}
{"Compound": "CC1=C(C#N)[C@@H](c2ccc3[nH]nc(C)c3c2)C(C#N)=C(c2ccc(Cl)cc2)N1", "test": "cell-free assay, competition with immobilised ligand", "conditions": "1 µM", "remaining binding": "100%"}
{"Compound": "FC(F)(F)Oc1cccc(-c2cnc3ccc(-c4ccncc4)nn23)c1", "test": "binding, competition with immobilised ligand", "conditions": "5 µM", "remaining binding": "100%"}
{"Compound": "Cc1nc(N2CC[C@@H](O)C2)ncc1-c1cc(C(F)(F)F)cc2[nH]ncc12", "test": "binding, competition with immobilised ligand", "conditions": "1 µM", "remaining binding": "95%"}
{"Compound": "N[C@@H]1CCN(c2nccc(-c3cnn4ncccc34)n2)C1", "test": "binding", "conditions": "1 µM", "remaining binding": "100%"}
